From PubChem
TRPN1 ag: zebrafish TRPN1 (NompC) channel agonism; HEK293 zebrafish TRPN1-YFP, Fluo-8 calcium fluorescence; 100% = response to 87 µM carbachol; activation, % at 3 µM; hit rate 0.18% among 220,000;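 active = activation above its plate's cutoff, the mean activation of test wells on that plate plus 3 SD, cut at about 19% in these data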;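 note: 0% = DMSO alone and 100% = 87 µM carbachol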
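Material: zebrafish TRPN1-YFP in HEK293 cells. Doses: one dose of 3 µM, 0.3% DMSO. Incubation: dye 1 h 37 °C plus 30 min RT. Measured by: intracellular calcium fluorescence with Fluo-8.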
CHO parental Ca: signal in parental CHO cells, OX1R antagonist counter-screen; parental CHO-K1, ATP-induced calcium, Fluo-8 fluorescence; inhibition, % at 5.6 µM; hit rate 0.63% among 330,000;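 active = inhibition above that plate's mean sample inhibition plus 3 SD, cut at about 26% in these data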;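 note: 0% = ATP-challenged DMSO wells and 100% = DMSO wells without ATP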
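Test system: untransfected parental CHO cell line; also added: ATP stimulus; dosing: 5.6 µM, single dose; signal: calcium-sensitive Fluo-8 fluorescence; measure: percent inhibition of ATP-evoked calcium rise, normalized to controls; benchmarks: low control ATP plus DMSO, high control DMSO only; replication: one well per compound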
OX1R antag-1: OX1R (human) antagonism | OX1R-expressing cells, FRET antagonist read-out | inhibition, % at 6.6 µM | hit rate 1.8% among 330,000; in the data active = inhibition mostly above about 38%, no sharp cut-off; inactive = mostly below about 40%;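 note: 0% = agonist challenge alone and 100% = reference antagonist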
Target sequence (O43613 whole entry, looked up): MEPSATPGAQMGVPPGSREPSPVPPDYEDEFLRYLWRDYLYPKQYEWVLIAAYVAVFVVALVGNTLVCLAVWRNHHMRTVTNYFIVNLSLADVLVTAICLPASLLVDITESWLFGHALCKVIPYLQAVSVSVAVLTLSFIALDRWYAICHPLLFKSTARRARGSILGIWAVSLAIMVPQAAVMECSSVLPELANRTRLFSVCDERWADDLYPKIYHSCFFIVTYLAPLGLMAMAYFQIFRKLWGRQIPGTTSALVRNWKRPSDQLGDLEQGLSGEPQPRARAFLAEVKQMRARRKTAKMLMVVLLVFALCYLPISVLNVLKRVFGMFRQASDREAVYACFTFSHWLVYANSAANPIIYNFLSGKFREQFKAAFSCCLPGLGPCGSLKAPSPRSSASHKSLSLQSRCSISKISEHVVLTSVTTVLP
GPR7 antag: antagonists of human GPR7 (neuropeptides B/W receptor 1). P48145. GPR7-expressing cells, fluorescence antagonist assay. inhibition, % at 4.4 µM. hit rate 1.1% among 290,000. AID 1861; in the data active = inhibition above about 16%, passing the limit was not always enough;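 note: cells stimulated with the agonist NPW; 0% = agonist with vehicle and 100% = vehicle without agonist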
OX1R antag-2: human HCRTR1 antagonism; AID 434989; inhibition, % at 5 µM; O43613; CHO/OX1R cells, Fluo-8 calcium fluorescence, orexin A; hit rate 0.43% among 330,000;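 active = inhibition above its plate's threshold, mean inhibition of all tested compounds on the plate plus 3 SD, cut at about 37% in these data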;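 note: 0% = orexin A challenge wells and 100% = SB-334867-A antagonist wells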
TRPML3 ag: activates the human TRPML3 channel. Q8TDD5. HEK293 TRPML3-YFP, Fluo-8 calcium fluorescence; 100% = the carbachol control signal. activation, % at 3 µM. hit rate 0.29% among 220,000;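 active = activation above its plate's cutoff, the mean activation of the plate's test wells plus 3 SD, cut at about 12% in these data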;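 note: 0% = DMSO only wells and 100% = carbachol wells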
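Material: TRPML3-YFP stable HEK293 cells | Dosing: One concentration, 3 µM nominal, 0.3% DMSO | Timing: 125 s total fluorescence read per well | Technique: Fluo-8 calcium dye fluorescence, ex 470-495, em 515-575 nm | Measure: Percent activation from peak-to-basal fluorescence ratio, scaled between DMSO and carbachol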
GPR7 antag conf: confirmation of human GPR7 antagonists; GPR7-expressing cells, calcium fluorescence antagonist mode; hit rate 52% among 2,400; inhibition, % at 4.4 µM; AID 1952; shares compounds with GPR7 antag; in the data active = inhibition above about 24%;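 note: stimulated with the GPR7 agonist NPW; 0% = agonist plus vehicle and 100% = vehicle alone without agonist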
MCHR1 antagonist: counter-screen for GPR7 antagonists: antagonists of human MCHR1. shares compounds with GPR7 antag. MCHR1-expressing cells, fluorescence antagonist assay. inhibition, % at 4.4 µM. hit rate 62% among 2,400. AID 2148; in the data active = inhibition above about 22%;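 note: 0% = vehicle with agonist and 100% = vehicle without agonist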
An asterisk follows results filed as active; . = not tested or not shown. Compounds with a hit are over-represented: about 3.2% of the library has one in this group of screens.

SMILES	TRPN1 ag	CHO parental Ca	OX1R antag-1	GPR7 antag	OX1R antag-2	TRPML3 ag	GPR7 antag conf	MCHR1 antagonist
Cc1cc2nc(-c3ccc(SCc4ccc(C#N)cc4)nc3)[nH]c2cc1C	0	5	53	33*	3	0	55*	66*
CCc1ccccc1NC(=O)c1cc([N+](=O)[O-])ccc1N1CCOCC1	.	-15	36	33*	-13	.	-4	5
O=C(Nc1ncccc1O)c1ccc(Oc2ccccc2)cc1	.	-3	7	35*	-27	.	9	16
CCC(C)n1c(=N)c(C#N)cc2c(=O)n3ccccc3nc21 (stereo unspecified)	-1	-8	18	-17	-14	0	.	.
CCC(=O)NCCNc1nc2cc(C)cc(C)c2cc1C#N	-2	-24	20	-15	-25	0	.	.
CCc1ccc(CN(Cc2cccnc2)C(=O)/C=C/c2ccc(OC)cc2)cc1	.	-8	20	39*	-10	.	32*	49*
N/C(=N\OC(=O)COc1ccc(Cl)cc1Br)c1cccnc1	0	-27	12	24*	-27	0	6	18
CN(C1=NS(=O)(=O)c2ccccc21)c1ccc(OC(=O)c2ccncc2)cc1	-1	-4	18	-8	8	1	.	.
CC(=O)CCc1c(C)nc2ccc(C)cc2c1Cl	-1	-23	10	3	-25	0	.	.
CC(=O)c1ccc(N2CCN(C(=O)c3cc4c(s3)CCCC4)CC2)cc1	2	-10	7	26*	-20	1	30*	61*
CCOC(=O)C[N+](C)(C)CCOC1CC2CCC1(C)C2(C)C (stereo unspecified)	1	-7	17	9	-4	0	.	.
O=C(Nc1ccc([N+](=O)[O-])cc1)c1ccc(Cn2cc([N+](=O)[O-])cn2)cc1	4	6	10	24*	19	0	66*	72*
CC(C)NC(=O)c1cc(-c2ccc3c(c2)OCO3)on1	.	4	8	44*	-33	.	0	12
CN1CCN(c2nc(-c3ccc(Cl)cc3)cc(=O)[nH]2)CC1	.	-12	-8	2	-13	.	.	.
COCCCNC(=O)/C(C#N)=C/c1c(N2CCN(c3ccccc3)CC2)nc2ccccn2c1=O	.	-14	27	7	-30	.	.	.
CCOc1ccc(CCNC(=O)c2cc(C)nc3ccccc23)cc1OCC	.	-14	40	-12	-22	.	.	.
CCNC(=S)Nc1ccc(Oc2ccccc2)cc1	0	-16	17	12	-9	1	.	.
CC(C)n1cc(NC(=O)c2cc(-c3ccccc3)on2)cn1	0	-5	11	24*	-12	1	14	30*
COc1ccc(CC(=O)NC(=S)Nc2ccc(S(=O)(=O)NC(C)(C)C)cc2)cc1	13	17	5	49*	23	7	72*	70*
O=C(COC(=O)/C=C/c1cccc(C(F)(F)F)c1)NCCN1C(=O)CSC1=O	.	-20	11	.	-16	.	.	.
COc1cc(Br)cc(Br)c1OCC(=O)N/N=C/c1c(C)n(C)n(-c2ccccc2)c1=O	.	.	.	-6	.	.	.	.
COC(=O)c1cc(S(=O)(=O)N2CCN(Cc3ccccc3)CC2)cn1C	.	-10	7	-2	-22	.	.	.
O=C(NCc1ccco1)c1sc2cc(Cl)ccc2c1Cl	0	-14	29	36*	-27	0	22	31*
CCCOc1ccc(C(=O)NNC(=S)NC(=O)c2ccccc2)cc1	.	56*	0	42*	78*	.	60*	62*
Cc1ccc(NCCC(=O)c2cccc([N+](=O)[O-])c2)c(C)c1	0	-14	10	1	-18	0	.	.
SMILES	TRPN1 ag	CHO parental Ca	OX1R antag-1	GPR7 antag	OX1R antag-2	TRPML3 ag	GPR7 antag conf	MCHR1 antagonist
Cc1ccc(S(=O)(=O)c2c(C)cc(C)nc2Cl)cc1	-1	-8	7	-3	3	0	.	.
CN(C(=O)COC(=O)c1cc(S(=O)(=O)N2CCOCC2)c(Cl)cc1Cl)C1CCS(=O)(=O)C1 (stereo unspecified)	-1	-5	20	26*	-2	0	-7	9
CC1CN(C(=O)Nc2cccc(C(F)(F)F)c2)CC(C)O1 (stereo unspecified)	-2	8	22	27*	3	-2	24*	36*
Cc1cccc(C(=O)NC(=S)NNC(=O)c2ccc(Cl)cc2)c1	102*	64*	-7	32*	75*	44*	58*	50*
CCN(CC(=O)Nc1c(F)cccc1F)C(=O)c1ccc(Cl)c(S(=O)(=O)N2CCCCC2)c1	.	-7	20	35*	-5	.	13	49*
Fc1ccc(-c2cc3nc(-c4ccccc4)cc(N4CCOCC4)n3n2)cc1	1	-13	7	-9	-27	0	.	.
CC(C)(C)C(=O)NC1(C(F)(F)F)NC(=O)N(Cc2ccccc2)C1=O (stereo unspecified)	-1	-12	20	25*	-23	0	0	9
O=S(=O)(c1ccccc1F)N1CCN(c2nc(-c3cccnc3)nc3ccccc23)CC1	.	-23	8	.	6	.	.	.
CC1CCN(S(=O)(=O)c2cc(C(=O)N3CCN(c4ncccn4)CC3)ccc2Br)CC1	9	-34	16	-11	-42	3	.	.
COc1cccc(NC(=O)N2CCC(n3nnc4ccccc43)CC2)c1	0	-19	10	1	-38	0	.	.
O=c1c2ccc([N+](=O)[O-])cc2ncn1CCOc1ccc(Cl)cc1	1	-14	31	26*	-6	0	44*	62*
C=CCN(CC=C)S(=O)(=O)c1ccc(NC(=S)NC(=O)Cc2ccc(OC)cc2)cc1	0	5	12	34*	8	1	50*	65*
CCOCCCNC(=O)/C(C#N)=C/c1ccc([N+](=O)[O-])o1	1	5	27	-4	9	1	.	.
O=C(N/N=C/c1ccc(COc2ccc(Br)cc2)o1)c1ccc2c(c1)OCO2	.	.	.	-5	.	.	.	.
COc1ccc2[nH]c3c4c(ccc3c2c1)C(=O)C=CC4=O	-3	.	.	23*	.	-1	62*	80*
CSCC[C@H](NC(=O)Nc1ccc(OC(F)(F)F)cc1)C(=O)O	1	9	12	-4	-4	1	.	.
O=[N+]([O-])c1c(NCCCO)cc(Sc2ccc(Cl)cc2)c2nonc12	3	20	31	4	11	0	.	.
COc1ccc(C=O)cc1Cn1c(C)cc(C)c(C#N)c1=O	-1	9	48	1	-4	0	.	.
